A selection: hits, their analogues and other compounds. The true share with any hit is near 3%.
CendR NRP1 mod – modulators of CendR peptide binding to NRP-1, primary screen, biochemical, fluorescence polarization, uHTS. inhibition, % at 25 µM. hit rate 0.85% among 360,000. FAM-RPARPAR peptide binding to NRP-1;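 active = inhibition or corrected inhibition above about 18%, plus a signal ratio from 0.5 to 1.5, limit read from the data, passing the limit was not always enough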
Target sequence (O14786 whole entry, looked up): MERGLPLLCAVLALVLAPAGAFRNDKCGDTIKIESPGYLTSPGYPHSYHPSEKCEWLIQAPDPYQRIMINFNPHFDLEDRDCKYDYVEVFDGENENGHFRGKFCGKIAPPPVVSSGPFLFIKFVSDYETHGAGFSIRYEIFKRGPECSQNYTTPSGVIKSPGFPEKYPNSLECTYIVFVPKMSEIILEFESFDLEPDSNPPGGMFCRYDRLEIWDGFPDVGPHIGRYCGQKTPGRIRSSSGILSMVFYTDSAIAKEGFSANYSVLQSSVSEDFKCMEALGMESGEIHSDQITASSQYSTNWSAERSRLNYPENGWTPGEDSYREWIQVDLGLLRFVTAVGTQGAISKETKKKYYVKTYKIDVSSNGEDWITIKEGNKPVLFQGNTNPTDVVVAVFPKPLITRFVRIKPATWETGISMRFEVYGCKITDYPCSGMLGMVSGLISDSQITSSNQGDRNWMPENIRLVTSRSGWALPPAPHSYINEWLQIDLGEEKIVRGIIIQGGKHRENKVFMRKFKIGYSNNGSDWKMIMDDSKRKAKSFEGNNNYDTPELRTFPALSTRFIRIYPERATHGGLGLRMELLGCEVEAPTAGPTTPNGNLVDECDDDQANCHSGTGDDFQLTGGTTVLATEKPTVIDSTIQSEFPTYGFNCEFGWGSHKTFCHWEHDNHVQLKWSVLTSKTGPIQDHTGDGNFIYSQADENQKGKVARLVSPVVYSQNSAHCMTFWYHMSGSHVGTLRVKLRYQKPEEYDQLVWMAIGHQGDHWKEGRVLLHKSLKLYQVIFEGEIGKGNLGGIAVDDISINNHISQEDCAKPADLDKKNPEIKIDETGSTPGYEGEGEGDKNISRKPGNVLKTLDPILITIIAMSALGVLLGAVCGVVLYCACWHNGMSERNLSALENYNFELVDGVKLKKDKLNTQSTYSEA
T cruzi repl – inhibitors of intracellular T. cruzi growth, primary screen, luminescence, NIH3T3 host cells. AID 1885, 2009. hit rate 1.4% among 300,000. T. cruzi beta-gal in NIH3T3, 90 h. inhibition, % (test concentration not listed);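 active = mean inhibition across valid replicates above about 55%, limit read from the data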;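 also: signal also drops with host cell toxicity which is not excluded here; 0% = plate median of DMSO wells and 100% = zero luminescence signal; higher percent means less beta-gal luminescence so fewer parasites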
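System: Mouse NIH/3T3 fibroblasts infected with β-gal-expressing T. cruzi Tulahuen C4 | Quantity: NIH/3T3 cells, 5,000 per well | Reagent: 5000 reporter trypomastigotes per well | Dosing: Compound pinned at 50 nL/well, DMSO | Schedule: 3 h host attachment, then at least 90 h co-culture | Detection: GalScreen luminescence, 60 min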
CR mimetic SO – reduction of superoxide in aged yeast, primary screen, HTS; S. cerevisiae aged cells, superoxide DHE fluorescence; hits give low values; superoxide response (% of plate mean), % at 10 µM; hit rate 0.18% among 330,000;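 active = superoxide response under a set limit, about three screen SD below normal, cut at about 65% in these data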;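 also: yeast aged for seven days with compound at 30 °C before DHE staining; 100% = average MFI of all compound-treated wells on the plate with controls excluded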
HIF activator – HIF pathway transcriptional activators, primary screen, cell-based, U2OS HRE-luciferase, luminescence. U2OS HRE-luciferase reporter; normalized: DMSO 0%, desferrioxamine 100%. activation, % at 7.5 µM (by protocol). hit rate 0.32% among 300,000. AID 1910, 2009;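 active = mean activation of at least 10% of the iron chelator positive control signal, with at least half of replicates also reaching 10%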
AI-2 QS mod – Vibrio harveyi AI-2 quorum sensing modulators, primary screen, JMH597 strain, luminescence/OD600 ratio. activity change, % at 7.5 µM. hit rate 0.4% among 300,000. Vibrio harveyi JMH597 AI-2 luminescence/OD600 ratio, 9 h; hits give low values; strain lacks LuxN and CqsS sensors; 0 = neutral-control median; in the data active = activity change below about -75%, passing the limit was not always enough;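 also: luminescence divided by OD600 gain over 9 h not by final OD600 alone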
V-ATPase pHluor – regulators of yeast V-ATPase proton pumping, primary screen, pHLuorin cytosolic pH fluorescence. S. cerevisiae. response, % at 10 µM. hit rate 0.37% among 350,000. AID 504577, 2011; in the data active = response mostly above about 7.3%, no sharp cut-off; inactive = mostly below about 5.4%; also: actives read high
Starred values were filed as active, the others as inactive.

How did Nc1ccc2nc3c(=O)n(CCc4ccccc4)c(=O)[nH]c3nc2c1 do in these assays?
CendR NRP1 mod: 133; T cruzi repl: -2; CR mimetic SO: 114; HIF activator: 0; AI-2 QS mod: 23; V-ATPase pHluor: 51*

How did CCOC(=O)/C(C)=C1\NC(C)(C)Cc2ccccc21 do in these assays?
CendR NRP1 mod: -1; T cruzi repl: 62*; HIF activator: 0; AI-2 QS mod: 16; V-ATPase pHluor: 5

What do the screens show for `Fc1cccc(CO/N=C/c2c(-c3ccccc3)nc3ccc(Cl)cn23)c1`?
CendR NRP1 mod: 3; T cruzi repl: 51; CR mimetic SO: 97; HIF activator: -1; AI-2 QS mod: 6; V-ATPase pHluor: -1

Results for CC(=O)NC(c1cc(F)c2cccnc2c1O)C1CC1 (stereo unspecified) ?
CendR NRP1 mod: 26*; CR mimetic SO: 124; V-ATPase pHluor: 3

What do the screens show for `CCNC1=C(Cl)C(=O)c2ccccc2C1=O`?
CendR NRP1 mod: 4; T cruzi repl: -14; CR mimetic SO: 154; HIF activator: 0; AI-2 QS mod: -10

What do the screens show for `Cc1cc(=O)oc2cc(NS(=O)(=O)c3ccc(F)cc3)ccc12`?
CendR NRP1 mod: 37*; T cruzi repl: -20; CR mimetic SO: 92; HIF activator: 0; AI-2 QS mod: 19; V-ATPase pHluor: -4

What do the screens show for `COc1ccc(C2SCC(=O)N2CC23CC4CC(CC(C4)C2)C3)cc1` (stereo unspecified)?
CendR NRP1 mod: 0; T cruzi repl: 61*; CR mimetic SO: 105; HIF activator: 0; AI-2 QS mod: 8; V-ATPase pHluor: -5

Results for O=C(CCc1nnc(Cc2cccc(C(F)(F)F)c2)o1)NCC(F)(F)F ?
CendR NRP1 mod: -6; T cruzi repl: -2; CR mimetic SO: 89; HIF activator: 0; AI-2 QS mod: 18; V-ATPase pHluor: 1

What do the screens show for `Cc1nnc(C)c2c(C)n(C(c3ccccc3)c3ccccc3)c(C)c12`?
CendR NRP1 mod: 6; T cruzi repl: 59*; CR mimetic SO: 103; HIF activator: 0; AI-2 QS mod: 9; V-ATPase pHluor: -2

How did Brc1ccc(-c2c[n+]3c(n2-c2ccccc2)SCC3)cc1 do in these assays?
CendR NRP1 mod: -5; T cruzi repl: 47; CR mimetic SO: 95; HIF activator: 0; AI-2 QS mod: 12; V-ATPase pHluor: -1

How did C/C(=N\NC(=O)c1n[nH]c2c1CCC2)c1ccco1 do in these assays?
CendR NRP1 mod: 2; T cruzi repl: -6; CR mimetic SO: 91; HIF activator: 2; V-ATPase pHluor: 1

How did O=C(NCCc1ccccc1)c1cc(-c2ccco2)on1 do in these assays?
CendR NRP1 mod: -29; T cruzi repl: 1; CR mimetic SO: 108; HIF activator: 23*; AI-2 QS mod: 35; V-ATPase pHluor: 0

Results for O=C(CCOc1ccccc1)Nc1ccccc1 ?
CendR NRP1 mod: -1; T cruzi repl: -1; CR mimetic SO: 94; HIF activator: 2; AI-2 QS mod: -60; V-ATPase pHluor: 0

Results for COc1ccc(NC(=O)c2sc3nc(C)cc(C)c3c2N)c(OC)c1 ?
CendR NRP1 mod: 16; T cruzi repl: -8; CR mimetic SO: 97; HIF activator: 0; AI-2 QS mod: 24; V-ATPase pHluor: 1

Results for COc1ccccc1/C=C(/CC(=O)NCc1ccc2c(c1)OCO2)c1nc2ccccc2s1 ?
CendR NRP1 mod: -7; T cruzi repl: 55*; CR mimetic SO: 121; HIF activator: 0; AI-2 QS mod: 1; V-ATPase pHluor: 3

How did COc1ccc([C@H]2CC(=O)C=C(c3cc(Cl)ccc3C)C2)cc1 do in these assays?
CendR NRP1 mod: 2; CR mimetic SO: 96; V-ATPase pHluor: 2

What do the screens show for `CCOC(=O)C1CCCN(Cc2ccc(OCc3ccccc3)c(OC)c2)C1` (stereo unspecified)?
CendR NRP1 mod: 4; T cruzi repl: 63*; CR mimetic SO: 101; HIF activator: -25; AI-2 QS mod: 6; V-ATPase pHluor: 5

What do the screens show for `COc1cc2c(c(O)c1OC)C1Cc3ccc(OC)c(OC)c3CN1CC2` (stereo unspecified)?
CendR NRP1 mod: -3

What do the screens show for `O=C(COC(=O)Cc1c[nH]c2ccccc12)NC1CCCCC1`?
CendR NRP1 mod: -1; T cruzi repl: -1; CR mimetic SO: 122; HIF activator: 0; AI-2 QS mod: -3; V-ATPase pHluor: 0

How did CN1CCN(CC(C)(C)NS(=O)(=O)c2ccc(Cl)cc2)CC1 do in these assays?
CendR NRP1 mod: -10; T cruzi repl: 70*; CR mimetic SO: 93; HIF activator: 0; AI-2 QS mod: 11; V-ATPase pHluor: -2

What do the screens show for `NC(=O)/C(=C/c1ccco1)NC(=O)c1ccc(Br)o1`?
CendR NRP1 mod: -7; T cruzi repl: 9; CR mimetic SO: 108; HIF activator: -1; AI-2 QS mod: -8; V-ATPase pHluor: 3

Results for CC(C)N(C(=O)[C@H]1CC(CC(=O)NCc2ccco2)C(=O)N2CCc3c([nH]c4ccccc34)[C@]12C)C(C)C (stereo partly specified) ?
CendR NRP1 mod: 16; CR mimetic SO: 114; V-ATPase pHluor: 0

What do the screens show for `O=[N+]([O-])c1ccc(S(=O)(=O)NCCS(=O)(=O)N2CCN(c3ccccc3)CC2)cc1`?
CendR NRP1 mod: 15; T cruzi repl: 56*; CR mimetic SO: 108; HIF activator: 0; AI-2 QS mod: 33; V-ATPase pHluor: 8

What do the screens show for `COc1ccc(-c2cc(C3CCN(Cc4ccc([N+](=O)[O-])cc4)CC3)[nH]n2)cc1`?
CendR NRP1 mod: 2; T cruzi repl: 85*; CR mimetic SO: 97; HIF activator: 0; AI-2 QS mod: 12; V-ATPase pHluor: -1

What do the screens show for `O=C(c1ccc(Cl)cc1)C1CCN(C(=O)c2ccccc2)CC1`?
CendR NRP1 mod: 17; T cruzi repl: -7; CR mimetic SO: 102; HIF activator: -1; AI-2 QS mod: 31; V-ATPase pHluor: -4

What do the screens show for `CC1(c2ccccc2Cl)NC(=O)N(CC(=O)Nc2ccc(N3CCOCC3)cc2)C1=O` (stereo unspecified)?
CendR NRP1 mod: -3; CR mimetic SO: 99; V-ATPase pHluor: -1

Results for O=C(/C=C/c1ccccc1)NCC(=O)N/N=C/c1ccccc1[N+](=O)[O-] ?
CendR NRP1 mod: 1; T cruzi repl: 26; CR mimetic SO: 102; HIF activator: 0; AI-2 QS mod: 25; V-ATPase pHluor: 2

How did O=C(NNS(=O)(=O)c1ccc(F)c(Cl)c1)c1cccc(S(=O)(=O)N2CCOCC2)c1 do in these assays?
CendR NRP1 mod: -5; T cruzi repl: -2; CR mimetic SO: 103; HIF activator: 0; AI-2 QS mod: 2; V-ATPase pHluor: -1

What do the screens show for `Cc1ccc(C#CC[N+]2(CC#Cc3ccc(C)cc3)CCCCC2)cc1`?
CendR NRP1 mod: -4; T cruzi repl: 74*; CR mimetic SO: 111; HIF activator: 0; AI-2 QS mod: 18; V-ATPase pHluor: 0
